The results in this text go back to ChEMBL document CHEMBL4715840, “Antibacterial activity of lipo-α/sulfono-γ-AA hybrid peptides” (Eur J Med Chem, 2020).

A word on the MIC: it is the lowest concentration found to suppress growth. Low values mean greater potency, high ones weaker potency. A word on the HC50: it is the concentration giving 50% haemolysis. A high value points to less damage to red cells.

The test system of one data set is Pseudomonas aeruginosa. Briefly: Antibacterial activity against Pseudomonas aeruginosa ATCC 27853 incubated for 12 to 16 hrs by microtiter method. It is filed as functional. Conditions: time 12-16 hrs. The method, boiled down:
(§1)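 Single colonies grown overnight in TSB at 37 °C, diluted 100-fold and grown to mid-log phase. Equal volumes of bacterial suspension and peptide dilutions in TSB mixed and incubated 37 °C for 12-16 h. Growth read as absorbance at 600 nm. MIC taken as lowest concentration inhibiting growth. Three repeats, duplicates each.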

In data set [1] the test system is Escherichia coli. Put plainly: Antibacterial activity against Escherichia coli ATCC 25922 incubated for 12 to 16 hrs by microtiter method. In kind it is functional. Conditions: time 12-16 hrs. The method, boiled down: as §1
In data set [2] the test system is Staphylococcus aureus. Put plainly: Antibacterial activity against methicillin-resistant Staphylococcus aureus ATCC 33591 incubated for 12 to 16 hrs by microtiter method. Conditions: time 12-16 hrs. In kind it is functional. The method, boiled down:
(§2)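 Single colony grown overnight at 37 °C in TSB, diluted 100-fold and grown to mid-log phase. Equal volumes of cell suspension and peptide serial dilutions in TSB were combined and incubated 37 °C for 12-16 h. Growth read as absorbance at 600 nm. MIC taken as the lowest concentration inhibiting growth. Three repeats, each in duplicate.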

The subject of the next data set is Enterococcus faecalis. Briefly: Antibacterial activity against Enterococcus faecalis ATCC 700802 incubated for 12 to 16 hrs by microtiter method. In kind it is functional. Conditions: time 12-16 hrs. Put shortly: as §1
For data set [3], the system named is Staphylococcus epidermidis. Briefly: Antibacterial activity against methicillin-resistant Staphylococcus epidermidis RP62A incubated for 12 to 16 hrs by microtiter method. In kind it is functional. As to conditions: time 12-16 hrs. The method, boiled down:
as §2

The nature of data set [4]: Hemolytic activity against RBC (unknown origin). It is filed as ADME, cell-based, Erythrocyte. As to conditions: red blood cells (erythrocytes).
A short description of data set [5]: Selectivity index, ratio of HC50 for human RBC to MIC for methicillin-resistant Staphylococcus aureus ATCC 33591. It is filed as toxicity. Conditions: human red blood cells, read-out: Selectivity Index.
In data set [6] the test system is Cell membrane. Put plainly: Induction of membrane disruption in Escherichia coli at 6 ug/ml measured after 2 hrs by DAPI/propidium iodide staining based fluorescence microscopic analysis. Conditions: dose 6.0 µg/ml. The method, boiled down:
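Mid-log bacteria exposed to peptide for 2 h at 37 °C, then centrifuged at 5000g for 15 min and washed with PBS. Stained with PI (5 µg/mL), washed three times in PBS, then stained with DAPI (10 µg/mL), each stain 15 min on ice in the dark. Viewed by fluorescence microscopy with a 100X oil objective.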

The subject of data set [7] is Staphylococcus aureus. Briefly: Bactericidal activity against methicillin-resistant Staphylococcus aureus ATCC 33591 at 50 ug/ml measured after 10 mins by time-kill assay. It is filed as functional, organism-based. Put shortly:
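Cells grown in TSB at 37 °C to mid-log phase, diluted to 1 × 10^6 CFU/mL, then exposed to peptide at 12.5, 25 or 50 µg/mL for 10 min, 30 min, 1 h and 2 h. Samples diluted 102 to 104-fold and plated. Colonies counted after overnight growth at 37 °C and plotted against exposure time.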

In data set [8] the test system is Cell membrane. Put plainly: Induction of membrane disruption in methicillin-resistant Staphylococcus aureus ATCC 33591 at 6 ug/ml measured after 2 hrs by DAPI/propidium iodide staining based fluorescence microscopic analysis. It is filed as subcellular. Conditions: dose 6.0 µg/ml. The method, boiled down:
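Mid-log cells exposed to peptide at 37 °C for 2 h. Methods give 10 µg/mL; the legend gives 6 µg/mL. Cells pelleted at 5000g for 15 min and washed in PBS. Stained with PI (5 µg/mL), washed three times in PBS, then stained with DAPI (10 µg/mL), each stain 15 min on ice in the dark. Imaged with a 100X oil objective. Untreated cells as control.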

Data set [9] has as its system Cell membrane. Briefly: Induction of membrane disruption in methicillin-resistant Staphylococcus aureus ATCC 33591 at 250 ug/ml measured for 30 mins by DiSC35 dye based fluorescence assay. As to conditions: dose 250.0 µg/ml. It is filed as subcellular. The method, boiled down:
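Mid-log cells washed with 5 mM HEPES and 5 mM glucose. Resuspended at 10^8 CFU/mL in 5 mM glucose, 5 mM HEPES and 100 mM KCl mixed 1:1:1, with 2 µM DiSC3(5), at 37 °C. Fluorescence (ex 622, em 670 nm) followed for 30 min. Peptide at 250 µg/mL added once the minimum was reached, about 20 min. Untreated culture as negative control. At least three repeats in duplicate.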

The test system of data set [10] is Escherichia coli. Briefly: Bactericidal activity against Escherichia coli ATCC 25922 at 25 to 50 ug/ml measured after 60 mins by time-kill assay. It is filed as functional, organism-based. Conditions: dose 25-50 µg/ml. The method, boiled down:
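Mid-log TSB cultures at 37 °C diluted to 1 × 10^6 CFU/mL and exposed to 12.5, 25 or 50 µg/mL peptide for 10 min, 30 min, 1 h and 2 h. Aliquots diluted 102 to 104-fold and plated. Colonies counted after overnight incubation at 37 °C and plotted against exposure time.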

For data set [11], the system named is Cell membrane. Briefly: Induction of membrane disruption in Escherichia coli at 250 ug/ml measured for 30 mins by DiSC35 dye based fluorescence assay. In kind it is subcellular. As to conditions: dose 250.0 µg/ml.

Values after ≈ are worked out from the molar mass of the structure shown. Active and inactive are the calls of the source. The calls are words filed in the database; no cut-off is given here.

With `CCCCCCCCCC(=O)N[C@@H](CCCCN)C(=O)N[C@@H](CCCCN)CN(CC(N)=O)S(=O)(=O)Cc1ccccc1`, the MIC (against Pseudomonas aeruginosa; against Escherichia coli [1]; in the data set with Staphylococcus aureus [2]; against Enterococcus faecalis; in data set [3]) was greater than 50 µg/mL each time.
With `CCCCCCCCCCCCCCCC(=O)N[C@@H](CCCCN)C(=O)N[C@@H](CCCCN)CN(CC(=O)N[C@@H](CCCCN)CN(CC(N)=O)S(=O)(=O)Cc1ccccc1)S(=O)(=O)Cc1ccccc1`, the MIC was 8 µg/mL (≈ 7.73 µM) against Pseudomonas aeruginosa; 8 µg/mL (≈ 7.73 µM) against Escherichia coli [1]; 2 µg/mL (≈ 1.93 µM) in the data set on Staphylococcus aureus [2]; 5 µg/mL (≈ 4.83 µM) against Enterococcus faecalis; 5 µg/mL (≈ 4.83 µM) in [3]. For the same compound, the HC50 in [4] stood at 50 µg/mL. Further, the selectivity ratio in data set [5] was 25.
Take `CCCCCCCCCCCC(=O)N[C@@H](CCCCN)C(=O)N[C@@H](CCCCN)CN(CC(N)=O)S(=O)(=O)Cc1ccccc1`: the MIC against Pseudomonas aeruginosa is 8 µg/mL (≈ 12.3 µM); against Escherichia coli [1], 5 µg/mL (≈ 7.66 µM); with Staphylococcus aureus [2], 20 µg/mL (≈ 30.6 µM); against Enterococcus faecalis, greater than 50 µg/mL; in data set [3], 20 µg/mL (≈ 30.6 µM).
As to `CCCCCCCCCCCCCC(=O)N[C@@H](CCCCN)C(=O)N[C@@H](CCCCN)CN(CC(N)=O)S(=O)(=O)Cc1ccccc1`, the MIC in the data set with Pseudomonas aeruginosa stood at 5 µg/mL (≈ 7.34 µM); against Escherichia coli [1], 2 µg/mL (≈ 2.94 µM); in the data set with Staphylococcus aureus [2] it was 5 µg/mL (≈ 7.34 µM); against Enterococcus faecalis, 5 µg/mL (≈ 7.34 µM); in data set [3], 5 µg/mL (≈ 7.34 µM). The compound further returned an HC50 in [4] of 125 µg/mL. Moreover, the outcome in the data set on Cell membrane [6], in the data set on Staphylococcus aureus [7], in the data set on Cell membrane [8], in the data set with Cell membrane [9], in the data set on Escherichia coli [10] and with Cell membrane [11] was Active. Moreover, in data set [5], the selectivity ratio was determined as 25.
Regarding `CCCCCCCCCCCCCCCCCC(=O)N[C@@H](CCCCN)C(=O)N[C@@H](CCCCN)CN(CC(N)=O)S(=O)(=O)Cc1ccccc1`, the MIC in the data set on Pseudomonas aeruginosa was greater than 50 µg/mL; in the data set with Escherichia coli [1] it was greater than 50 µg/mL; against Staphylococcus aureus [2], 2 µg/mL (≈ 2.71 µM); against Enterococcus faecalis, 5 µg/mL (≈ 6.78 µM); in data set [3], 20 µg/mL (≈ 27.1 µM).
Consider `CCCCCCCCCCCCCCCCNC(=O)CN(C[C@H](CCCCN)NC(=O)[C@@H](N)CCCCN)S(=O)(=O)Cc1ccccc1`, for which the MIC in the data set with Pseudomonas aeruginosa was greater than 50 µg/mL; in the data set on Escherichia coli [1], 5 µg/mL (≈ 7.19 µM); with Staphylococcus aureus [2], 5 µg/mL (≈ 7.19 µM); with Enterococcus faecalis, 5 µg/mL (≈ 7.19 µM); in data set [3], 20 µg/mL (≈ 28.8 µM).
As to `CCCCCCCCCCCCCCCC(=O)N[C@@H](CCCCN)CN(CC(=O)N[C@@H](CCCCN)CN(CC(N)=O)S(=O)(=O)Cc1ccccc1)S(=O)(=O)Cc1ccccc1`, the MIC in the data set on Pseudomonas aeruginosa is greater than 50 µg/mL; with Escherichia coli [1] it was greater than 50 µg/mL; in the data set on Staphylococcus aureus [2], 8 µg/mL (≈ 8.83 µM); against Enterococcus faecalis, 8 µg/mL (≈ 8.83 µM); in data set [3], 20 µg/mL (≈ 22.1 µM).
For `CCCCCCCCCCCCCCCC(=O)N[C@@H](CCCCN)C(=O)N[C@@H](CCCCN)CN(CC(N)=O)S(=O)(=O)Cc1ccccc1`, the MIC is 20 µg/mL (≈ 28.2 µM) against Pseudomonas aeruginosa; 5 µg/mL (≈ 7.05 µM) in the data set on Escherichia coli [1]; 5 µg/mL (≈ 7.05 µM) in the data set with Staphylococcus aureus [2]; 5 µg/mL (≈ 7.05 µM) with Enterococcus faecalis; 5 µg/mL (≈ 7.05 µM) in [3].
`CCCCCCCCCCCCCCCCNC(=O)CN(C[C@@H](N)CCCCN)S(=O)(=O)Cc1ccccc1`: the MIC in the data set on Pseudomonas aeruginosa is greater than 50 µg/mL; with Escherichia coli [1], 5 µg/mL (≈ 8.82 µM); in the data set on Staphylococcus aureus [2], 5 µg/mL (≈ 8.82 µM); against Enterococcus faecalis it was 5 µg/mL (≈ 8.82 µM); in data set [3] it was 20 µg/mL (≈ 35.3 µM).
Regarding `CCCCCCCCCCCCCC(=O)N[C@@H](CCCCN)C(=O)N[C@@H](CCCCN)CN(CC(=O)N[C@@H](CCCCN)CN(CC(N)=O)S(=O)(=O)Cc1ccccc1)S(=O)(=O)Cc1ccccc1`, the MIC with Pseudomonas aeruginosa came to 5 µg/mL (≈ 4.97 µM); against Escherichia coli [1] it was 5 µg/mL (≈ 4.97 µM); in the data set on Staphylococcus aureus [2] it was 2 µg/mL (≈ 1.99 µM); against Enterococcus faecalis it was 8 µg/mL (≈ 7.95 µM); in [3], 5 µg/mL (≈ 4.97 µM). Besides, in data set [4], the HC50 worked out at 100 µg/mL. Besides, the selectivity ratio in data set [5] was found to be 50.
Turning to `CCCCCCCCCCCCCCCC(=O)N[C@@H](CCCCN)CN(CC(N)=O)S(=O)(=O)Cc1ccccc1`, the MIC against Pseudomonas aeruginosa was greater than 50 µg/mL; in the data set with Escherichia coli [1], greater than 50 µg/mL; with Staphylococcus aureus [2], 5 µg/mL (≈ 8.61 µM); against Enterococcus faecalis, 5 µg/mL (≈ 8.61 µM); in data set [3], 8 µg/mL (≈ 13.8 µM).
